ChEMBL document CHEMBL1124658, “Conformationally restricted analogues of the muscarinic agent N-methyl-N-(1-methyl-4-pyrrolidino-2-butynyl)acetamide” (J Med Chem, 1989)

Tests used:
Mus musculus [1] = organism: Mus musculus; experiment: Antimuscarinic activity in intact mice was determined as the dose required to double the dose of oxotremorine inducing a predetermined tremor intensity; assay type: functional
Procedure, shortened: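 Male Swiss–Webster mice (24–32 g) were given the compound ip at 200 μmol/kg in groups of six or more, with six untreated controls. Twenty minutes later the oxotremorine ED50 (iv) was found by the up-and-down method, with intermittent spontaneous grade 2 tremor as end point. Active compounds were tested at two more doses, and the doubling dose came from linear regression of oxotremorine ED50 against antagonist dose.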

Cavia porcellus [2] = organism: Cavia porcellus; experiment: Maximum contractile response relative to that elicited by carbachol in guinea pig ileum; assay type: functional
Procedure, shortened: (§1)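 Guinea pig ileum in Tyrode (pH 7.4, 0.3 mM hexamethonium), 37 °C, isotonic contractions at 1 g tension; cumulative agonist concentration–response curves, concentration raised stepwise by a factor of 2.15; maximal contraction expressed relative to the carbachol maximum. Three determinations, each in triplicate.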

[3] = biological target: Muscarinic acetylcholine receptor; experiment: Compound was tested for the concentration that inhibited the specific binding of (-)-[3H]-NMS to muscarinic receptor in the rat cerebral cortex.; assay type: tissue-based
Procedure, shortened: (§2)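 Rat (male Sprague–Dawley, 200–300 g) cerebral cortex homogenate, 10 mg wet tissue/mL in 50 mM Na–K phosphate pH 7.4. Incubated 30 min at 30 °C with 0.3 nM (–)-[3H]NMS plus unlabelled ligand; filtration assay. Nonspecific binding with 10 μM atropine. IC50 from one-site competition fit, corrected by Cheng–Prusoff to Ki; three experiments in triplicate.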

Cavia porcellus [4] = organism: Cavia porcellus; experiment: Equilibrium dissociation constant of the compound-receptor complex was determined by its ability to antagonize carbachol-induced contractions in the ileum (spasmolytic activity); assay type: functional
Procedure, shortened: (§3)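 Isolated guinea pig ileum in Tyrode solution (pH 7.4, 0.3 mM hexamethonium), 37 °C, isotonic recording at 1 g tension. Cumulative carbachol concentration–response curves (stepwise ×2.15) with at least three antagonist concentrations; dissociation constant from shifts, Schild slope checked where range allowed. Three determinations in triplicate.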

Mus musculus [5] = organism: Mus musculus; experiment: Antimuscarinic activity in intact mice was determined as the dose required to double the dose of oxotremorine inducing a predetermined tremor intensity.; assay type: functional
Procedure, shortened: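 Male Swiss–Webster mice (24–32 g), groups of six or more; antagonist given ip 200 μmol/kg, untreated controls. After 20 min, oxotremorine ED50 (iv) estimated by up-and-down method, end point intermittent spontaneous grade 2 tremor. Active compounds tested at two further doses; oxotremorine ED50 plotted against antagonist dose, dose doubling it found by linear regression.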

[6] = biological target: Muscarinic acetylcholine receptor; experiment: Compound was tested for the concentration that inhibited the specific binding of (-)-[3H]-NMS to muscarinic acetylcholine receptor in the rat cerebral cortex.; assay type: tissue-based; procedure, shortened: as §2
Cavia porcellus [7] = organism: Cavia porcellus; experiment: In vitro effective concentration required to elicit half-maximal contractile response in guinea pig ileum.
Cavia porcellus [8] = organism: Cavia porcellus; experiment: Maximum contractile response relative to that elicited by carbachol.; assay type: functional; procedure, shortened: as §1
Cavia porcellus [9] = organism: Cavia porcellus; experiment: Dissociation constant of the compound-receptor complex.; assay type: functional
Procedure, shortened: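 Guinea pig ileum in Tyrode solution (pH 7.4) with 0.3 mM hexamethonium at 37 °C, contractions recorded isotonically at 1 g tension. Cumulative carbachol concentration–response curves were built in steps of a factor of 2.15, in the presence of at least three antagonist concentrations. Antagonism was analysed by Schild plots.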

[10] = biological target: Muscarinic acetylcholine receptor; experiment: Compound was tested for the concentration that inhibited the specific binding of (-)-[3H]-NMS to muscarinic receptor in the rat cerebral cortex; assay type: tissue-based; procedure, shortened: as §2
Cavia porcellus [11] = organism: Cavia porcellus; experiment: Equilibrium dissociation constant of the compound-receptor complex was determined by its ability to antagonize carbachol-induced contractions in the ileum (spasmolytic activity).; assay type: functional; procedure, shortened: as §3
Cavia porcellus [12] = organism: Cavia porcellus; experiment: In vitro effective concentration required to elicit half-maximal contractile response in guinea pig ileum.; remark: listed apart in the source

SMILES | Ki [6] | Emax (Cavia porcellus [2]) | Kd (Cavia porcellus [4]) | Tremorolytic dose (Mus musculus [5]) | also measured
CC(=O)N1CCCC1C#CCN1CCCC1 (stereo not drawn) |  | 0 | 1.4 µM |  | Tremorolytic dose (Mus musculus [1]): 6.3 µM/kg; Ki [3]: 0.67 µM
CN(C)CC#CC1CCC(=O)N1C (stereo not drawn) | 204 µM | 0 | 496 µM | >200 µM/kg | 
CN1C(=O)CCC1C#CCN1CCCC1 (stereo not drawn) |  |  |  | 78.3 µM/kg | Emax (Cavia porcellus [8]): 0; Kd (Cavia porcellus [9]): 45.3 µM; Ki [3]: 18.3 µM
CN1C(=O)CCC1C#CC[N+](C)(C)C.[I-] (stereo not drawn) | 145 µM | <0.6 |  |  | EC50 (Cavia porcellus [7]): > 500 µM
CC(=O)N(C)C(C)C#CCN1CCCC1 (stereo not drawn) |  | 0.83 |  | 0.6 µM/kg | 
CC(=O)N1CCCC1C#CCN(C)C (stereo not drawn) |  | 0 |  | 119 µM/kg | Ki [10]: 25.4 µM; Kd (Cavia porcellus [11]): 125 µM
CC(=O)N(C(C)=O)C(C)C#CCN1CCCC1 (stereo not drawn) |  | 0 | 0.28 µM | 3.2 µM/kg | 
CC(=O)N1C(=O)CCC1C#CC[N+](C)(C)C.[I-] (stereo not drawn) | 6.4 µM | 0.78 |  |  | EC50 (Cavia porcellus [7]): 13.4 µM
CN1[C@@H]2CC[C@H]1C[C@@H](OC(=O)C(CO)c1ccccc1)C2 (stereo partly drawn) [ATROPINE] |  |  |  |  | Tremorolytic dose (Mus musculus [1]): 0.57 µM/kg; Kd (Cavia porcellus [9]): 0.0009 µM
C[N+](C)(C)CCOC(N)=O.[Cl-] [CARBACHOL] |  |  |  |  | Emax (Cavia porcellus [8]): 1; Kd (Cavia porcellus [9]): 15.3 µM; EC50 (Cavia porcellus [12]): 0.1 µM

More lines, main results first:

Ki [6] | SMILES | Emax (Cavia porcellus [2]) | Kd (Cavia porcellus [4]) | Tremorolytic dose (Mus musculus [5]) | also measured
6.1 µM | CC(=O)N1CCCC1C#CC[N+](C)(C)C.[I-] (stereo not drawn) | 0.8 |  |  | EC50 (Cavia porcellus [7]): 7.5 µM
0.78 µM | CC(=O)N1C(=O)CCC1C#CCN1CCCC1 (stereo not drawn) | 0 | 1.43 µM | 3.5 µM/kg | 
53.2 µM | CC(=O)N1C(=O)CCC1C#CCN(C)C (stereo not drawn) | 0 | 95.6 µM | 160 µM/kg | 
